Activity calls are given as the source filed them. The rule behind the calls is not given here.
Columns and labels:
[1] = target: T1, ATP-dependent translocase ABCB1 (Homo sapiens, UniProt P08183); assay: Inhibition of ABCB1 mediated efflux in human MCF7/DX1 cells assessed as intracellular rhodamine-123 accumulation after 30 to 40 mins by flow cytometry; type: cell-based
[2] = target: T2, Broad substrate specificity ATP-binding cassette transporter ABCG2 (Homo sapiens, UniProt Q9UNQ0); assay: Inhibition of human C-terminal GFP-tagged ABCG2 expressed in MDCK2 cells using pheophorbide A as substrate preincubated for 20 mins followed by substrate addition measured after 120 mins by flow cytometry; type: cell-based, MDCK-II
T2 sequence (Q9UNQ0 whole entry): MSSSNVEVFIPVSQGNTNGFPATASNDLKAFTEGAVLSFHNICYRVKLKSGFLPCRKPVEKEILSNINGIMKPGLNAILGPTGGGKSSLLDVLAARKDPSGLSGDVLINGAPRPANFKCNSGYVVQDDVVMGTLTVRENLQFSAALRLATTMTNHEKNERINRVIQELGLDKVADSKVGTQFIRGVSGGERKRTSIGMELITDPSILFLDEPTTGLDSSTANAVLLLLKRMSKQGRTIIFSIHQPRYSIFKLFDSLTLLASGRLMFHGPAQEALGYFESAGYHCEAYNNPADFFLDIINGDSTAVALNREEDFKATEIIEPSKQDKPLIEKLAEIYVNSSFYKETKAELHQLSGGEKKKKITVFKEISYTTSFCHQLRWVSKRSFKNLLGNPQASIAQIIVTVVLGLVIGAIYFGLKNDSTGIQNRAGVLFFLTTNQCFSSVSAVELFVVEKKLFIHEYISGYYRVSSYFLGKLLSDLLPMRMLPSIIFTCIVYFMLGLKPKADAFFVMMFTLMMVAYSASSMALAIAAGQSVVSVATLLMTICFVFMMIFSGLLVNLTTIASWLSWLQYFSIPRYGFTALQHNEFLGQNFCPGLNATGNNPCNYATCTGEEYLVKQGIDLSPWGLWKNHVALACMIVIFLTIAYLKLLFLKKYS
Method in brief: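 MDCK II BCRP cells, about 45,000/well in KHB, preincubated with compound for 20 min at 37 °C, 5% CO2. Pheophorbide A added (5 µM solution), then 120 min to steady state. Flow cytometry: excitation 488 nm, emission >670 nm (FL3); GFP in FL1. IC50 from 4-parameter logistic fit; duplicates.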

[3] = target: T1, ATP-dependent translocase ABCB1; assay: Inhibition of ABCB1 in human A2780/ADR cells incubated for 30 mins measured up to 3600 secs with time intervals of 60 secs by calcein accumulation assay; type: cell-based
ABCG2 = assay: Therapeutic ratio of GI50 for MDCK2 cells expressing human C-terminal GFP-tagged ABCG2 to IC50 for human C-terminal GFP-tagged ABCG2 expressed in MDCK2 cells; type: ADME, cell-based; settings: dog, read-out: TI
Method in brief: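 Ratio of GI50 from a 72 h MTT assay in MDCK II BCRP cells to IC50 from the pheophorbide A assay in the same cells.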

ABCB1 (P-glycoprotein) [4] = target: ABCB1 (P-glycoprotein) (Homo sapiens, UniProt P08183); assay: Inhibition of ABCB1 in human A2780/ADR cells at 10 uM incubated for 30 mins measured up to 3600 secs with time intervals of 60 secs by calcein accumulation assay relative to cyclosporine A; type: cell-based; settings: probe calcein, read-out: Imax
Chain of ABCB1 (P-glycoprotein) (Homo sapiens, UniProt P08183) (P08183 whole entry): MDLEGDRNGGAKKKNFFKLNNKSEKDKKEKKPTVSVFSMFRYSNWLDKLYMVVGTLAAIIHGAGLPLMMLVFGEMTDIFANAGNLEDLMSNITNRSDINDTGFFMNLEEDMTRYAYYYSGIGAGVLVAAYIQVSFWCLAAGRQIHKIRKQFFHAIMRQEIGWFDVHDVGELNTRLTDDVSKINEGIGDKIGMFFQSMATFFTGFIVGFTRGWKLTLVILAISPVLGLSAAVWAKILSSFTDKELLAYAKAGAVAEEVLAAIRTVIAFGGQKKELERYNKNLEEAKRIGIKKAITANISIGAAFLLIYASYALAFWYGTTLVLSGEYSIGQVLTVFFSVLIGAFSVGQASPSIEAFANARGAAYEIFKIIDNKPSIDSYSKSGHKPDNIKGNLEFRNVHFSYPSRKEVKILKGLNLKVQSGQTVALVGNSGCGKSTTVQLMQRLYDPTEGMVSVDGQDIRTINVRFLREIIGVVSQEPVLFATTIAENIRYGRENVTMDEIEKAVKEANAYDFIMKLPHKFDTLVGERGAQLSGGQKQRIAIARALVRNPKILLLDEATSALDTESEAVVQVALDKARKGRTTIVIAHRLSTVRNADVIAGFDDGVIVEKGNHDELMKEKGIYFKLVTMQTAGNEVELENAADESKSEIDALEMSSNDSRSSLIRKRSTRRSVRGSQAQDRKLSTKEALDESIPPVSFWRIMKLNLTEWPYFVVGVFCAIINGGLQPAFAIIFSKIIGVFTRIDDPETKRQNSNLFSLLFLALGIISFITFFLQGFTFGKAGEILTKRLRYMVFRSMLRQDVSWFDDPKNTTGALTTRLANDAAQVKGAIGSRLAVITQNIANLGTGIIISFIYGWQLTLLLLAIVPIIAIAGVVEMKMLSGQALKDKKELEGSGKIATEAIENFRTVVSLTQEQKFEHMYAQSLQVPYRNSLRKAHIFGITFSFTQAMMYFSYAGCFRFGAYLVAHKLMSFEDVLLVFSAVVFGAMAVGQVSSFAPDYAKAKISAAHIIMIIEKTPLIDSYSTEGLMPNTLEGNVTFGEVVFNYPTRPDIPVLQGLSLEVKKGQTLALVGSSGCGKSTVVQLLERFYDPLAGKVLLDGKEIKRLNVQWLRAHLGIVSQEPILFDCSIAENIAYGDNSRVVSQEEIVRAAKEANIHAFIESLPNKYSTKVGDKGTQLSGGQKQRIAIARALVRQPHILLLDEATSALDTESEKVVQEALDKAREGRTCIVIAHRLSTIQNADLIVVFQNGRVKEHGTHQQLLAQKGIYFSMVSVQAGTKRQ
Method in brief: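 A2780adr cells, about 30,000/well, preincubated with compound for 30 min. Calcein AM then added (1.25 µM solution); fluorescence (ex 485/em 520 nm) read every 60 s to 3600 s at 37 °C. […] IC50 by four-parameter logistic fit, variable slope.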

ABCB1 (P-glycoprotein) [5] = assay: Therapeutic ratio of GI50 for human A2780/ADR cells overexpressing ABCB1 to IC50 for ABCB1 in human A2780/ADR cells; type: ADME, cell-based; settings: read-out: TI
[6] = target: T2, Broad substrate specificity ATP-binding cassette transporter ABCG2; assay: Inhibition of vanadate-sensitive ATPase activity of recombinant human ABCG2 expressed in baculovirus infected Sf9 cell membrane assessed as decrease in inorganic phosphate production at 1 uM after 20 mins by colorimetry; settings: sf9, 20 min
Method in brief: (§1)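 Sf9 membranes from cells infected with baculovirus carrying human wild-type ABCG2, cholesterol-loaded; protein by BCA. Buffer: 40 mM MOPS-Tris pH 7.0, 50 mM KCl, 2 mM DTT, 500 µM EGTA-Tris, 5 mM azide, 1 mM ouabain, 10 µg protein. Reaction started with 3.3 mM MgATP, 20 min at 37 °C. Basal activity with 1 mM orthovanadate; 1 µM quercetin and 1 µM Ko143 as references. Pi by molybdate/ascorbate at 880 nm against K2HPO4 standard; triplicates.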

[7] = Cytotoxicity against human A2780 cells assessed as reduction in cell viability after 72 hrs by MTT assay; type: cell-based
Method in brief: (§2)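 MTT assay in A2780 and ABCB1-overexpressing doxorubicin-resistant A2780adr cells; A2780adr given 1 μM doxorubicin for one passage every 10 passages. 8 x 10³ cells/well, 6 h attachment, 72 h compound exposure at 37 °C, 5% CO2. MTT 1 h, DMSO solubilization, A570 with 690 nm background. Normalized data; GI50 by variable-Hill-slope sigmoidal regression.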

[8] = Cytotoxicity against human A2780/ADR cells overexpressing ABCB1 assessed as reduction in cell viability after 72 hrs by MTT assay; type: ADME, cell-based; method in brief: as §2
[9] = Cytotoxicity against MDCK2 cells expressing human C-terminal GFP-tagged ABCG2 assessed as reduction in cell viability after 72 hrs by MTT assay; type: ADME, cell-based, Canis lupus familiaris, MDCK-II; settings: dog
Method in brief: (§3)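 Seeding 3 x 10³ cells/well, 6 h attachment at 37 °C, 5% CO2, then compound for 72 h. Controls: 10% DMSO (positive), medium (negative). MTT 5 mg/ml stock for 1 h; formazan in DMSO; A570, background 690 nm. Normalized to control; GI50 from variable-slope sigmoidal fit.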

[10] = Cytotoxicity against MDCK2 cells assessed as reduction in cell viability after 72 hrs by MTT assay; type: cell-based, Canis lupus familiaris, MDCK-II; settings: dog; method in brief: as §3
[11] = target: T2, Broad substrate specificity ATP-binding cassette transporter ABCG2; assay: Inhibition of ABCG2 (unknown origin)
[12] = target: T2, Broad substrate specificity ATP-binding cassette transporter ABCG2; assay: Non-competitive inhibition of human C-terminal GFP-tagged ABCG2 expressed in MDCK2 cells using pheophorbide A as substrate preincubated for 20 mins followed by substrate addition measured after 120 mins by Lineweaver-Burk plot analysis; type: cell-based; settings: mdck-ii, 2 h
Method in brief: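 Pheophorbide A accumulation in MDCK II BCRP cells with substrate at 0.2, 0.4, 0.5, 1.0, 1.5 and 2.0 μM. Inhibitor at 0, 0.031, 0.1, 0.18, 0.31 and 0.56 μM. Transport velocities analyzed by Lineweaver-Burk linearization; inhibition type assigned from changes in KM and Vmax.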

[13] = target: T2, Broad substrate specificity ATP-binding cassette transporter ABCG2; assay: Inhibition of vanadate-sensitive ATPase activity of recombinant human ABCG2 expressed in baculovirus infected Sf9 cell membrane assessed as decrease in inorganic phosphate production at >1 uM after 20 mins by colorimetry; settings: sf9, 20 min; method in brief: as §1
[14] = target: T2, Broad substrate specificity ATP-binding cassette transporter ABCG2; assay: Inhibition of human C-terminal GFP-tagged ABCG2 expressed in MDCK2 cells assessed as SN-38-induced cytotoxicity by measuring cell viability at 0.01 to 0.1 uM after 72 hrs by MTT assay; type: cell-based; settings: mdck-ii
Method in brief: (§4)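 SN-38 dose-response curves in MDCK II BCRP cells (canine kidney line stably transfected with human ABCG2 C-terminally fused to GFP) and parental MDCK II wild-type cells. Modulator was present at a final 0.01 or 0.1 µM. Cells were seeded at 3 x 10³ per well, attached 6 h, then exposed 72 h. MTT was read at 570 nm minus 690 nm. Data were normalized and fitted with variable-slope sigmoidal regression.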

[15] = target: Multidrug resistance-associated protein 1 (Homo sapiens, UniProt P33527); assay: Inhibition of ABCC1 in human H69AR cells at 10 uM incubated for 30 mins measured up to 3600 secs with time intervals of 60 secs by calcein accumulation assay; type: cell-based
Chain of Multidrug resistance-associated protein 1 (P33527 whole entry): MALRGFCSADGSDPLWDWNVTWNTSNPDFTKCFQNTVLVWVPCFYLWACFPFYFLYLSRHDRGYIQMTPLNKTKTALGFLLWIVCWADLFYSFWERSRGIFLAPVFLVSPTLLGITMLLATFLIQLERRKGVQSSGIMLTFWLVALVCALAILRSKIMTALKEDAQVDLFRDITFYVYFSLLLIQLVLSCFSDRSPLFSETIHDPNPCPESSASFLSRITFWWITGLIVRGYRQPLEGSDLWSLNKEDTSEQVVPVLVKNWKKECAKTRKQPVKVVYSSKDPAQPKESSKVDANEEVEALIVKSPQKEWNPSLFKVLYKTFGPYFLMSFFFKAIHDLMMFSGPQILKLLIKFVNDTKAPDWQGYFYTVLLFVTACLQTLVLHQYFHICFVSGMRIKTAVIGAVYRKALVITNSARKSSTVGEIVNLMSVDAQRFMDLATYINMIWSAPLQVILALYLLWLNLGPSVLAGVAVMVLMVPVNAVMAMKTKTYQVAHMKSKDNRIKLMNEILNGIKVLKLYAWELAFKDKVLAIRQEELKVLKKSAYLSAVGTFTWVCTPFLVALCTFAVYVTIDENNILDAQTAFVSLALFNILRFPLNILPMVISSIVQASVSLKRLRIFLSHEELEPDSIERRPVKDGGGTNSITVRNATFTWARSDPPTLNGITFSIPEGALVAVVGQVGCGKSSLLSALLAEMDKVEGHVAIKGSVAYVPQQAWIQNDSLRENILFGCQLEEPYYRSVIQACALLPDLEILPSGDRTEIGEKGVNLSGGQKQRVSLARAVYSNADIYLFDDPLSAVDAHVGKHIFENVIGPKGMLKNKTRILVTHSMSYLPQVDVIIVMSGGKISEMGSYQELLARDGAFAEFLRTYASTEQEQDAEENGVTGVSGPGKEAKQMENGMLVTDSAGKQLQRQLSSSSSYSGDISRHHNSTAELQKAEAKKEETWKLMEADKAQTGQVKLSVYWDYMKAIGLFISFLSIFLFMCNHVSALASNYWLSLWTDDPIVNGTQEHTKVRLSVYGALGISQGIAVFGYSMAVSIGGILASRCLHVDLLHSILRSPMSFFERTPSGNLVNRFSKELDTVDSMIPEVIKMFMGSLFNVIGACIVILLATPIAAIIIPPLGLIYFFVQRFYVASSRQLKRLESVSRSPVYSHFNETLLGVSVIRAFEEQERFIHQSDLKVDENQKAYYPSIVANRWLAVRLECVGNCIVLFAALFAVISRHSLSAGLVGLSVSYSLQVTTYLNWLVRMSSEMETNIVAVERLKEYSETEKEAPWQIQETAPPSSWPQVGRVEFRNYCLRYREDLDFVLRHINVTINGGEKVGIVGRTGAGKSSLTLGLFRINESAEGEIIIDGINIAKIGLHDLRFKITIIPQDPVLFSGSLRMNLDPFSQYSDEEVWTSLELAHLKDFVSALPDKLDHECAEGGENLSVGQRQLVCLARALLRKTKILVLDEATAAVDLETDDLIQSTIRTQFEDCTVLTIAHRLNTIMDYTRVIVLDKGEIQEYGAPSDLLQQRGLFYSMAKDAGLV
Method in brief: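 Calcein AM assay in ABCC1-overexpressing H69AR cells, about 30,000/well, 30 min preincubation with compound at 10 μM. Calcein AM (1.25 µM solution) added; fluorescence at ex 485/em 520 nm every 60 s up to 3600 s at 37 °C.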

[16] = target: T2, Broad substrate specificity ATP-binding cassette transporter ABCG2; assay: Induction of vanadate-sensitive ATPase activity of recombinant human ABCG2 expressed in baculovirus infected Sf9 cell membrane assessed as increase in inorganic phosphate production up to 1 uM after 20 mins by colorimetry; settings: sf9, 20 min; method in brief: as §1
MDCK-II = assay: Potentiation of SN-38-induced cytotoxicity in MDCK2 cells assessed as decrease in cell viability at 0.01 to 0.1 uM after 72 hrs by MTT assay; type: functional, cell-based; settings: Canis lupus familiaris; method in brief: as §4
[17] = target: T2, Broad substrate specificity ATP-binding cassette transporter ABCG2; assay: Inhibition of vanadate-sensitive ATPase activity of recombinant human ABCG2 expressed in baculovirus infected Sf9 cell membrane assessed as decrease in inorganic phosphate production up to 1 uM after 20 mins by colorimetry; settings: sf9, 20 min; method in brief: as §1
[18] = target: T2, Broad substrate specificity ATP-binding cassette transporter ABCG2; assay: Induction of vanadate-sensitive ATPase activity of recombinant human ABCG2 expressed in baculovirus infected Sf9 cell membrane assessed as increase in inorganic phosphate production at >1 uM after 20 mins by colorimetry; settings: sf9, 20 min; method in brief: as §1
MCF7 [19] = assay: Drug uptake in human MCF7 cells up to 60 mins by fluorescence spectroscopic analysis; type: ADME, cell-based; settings: mcf7, 1 h
Method in brief: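 Parental MCF-7 cells, 1 x 10^6 per 4.5 ml KHB, incubated with compound for varying times […]. After a KHB wash, intracellular fluorescence was read in a fluorescence spectrometer.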

MCF7 [20] = assay: Drug uptake in human MCF7 cells at 10 uM after 2 hrs by confocal laser scanning microscopic analysis; type: ADME, cell-based; settings: mcf7, 2 h
Method in brief: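 Parental MCF-7 cells, 1 x 10^5 seeded in dishes for 48 h to 50-60% confluence, then exposed to 10 µM compound for 2 h. Supernatant replaced with KHB; confocal imaging at 37 °C, excitation 405 nm, emission 425-475 nm.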

[21] = target: T2, Broad substrate specificity ATP-binding cassette transporter ABCG2; assay: Inhibition of ABCG2 in human MCF7/MX cells assessed as intracellular pheophorbide A accumulation at 10 uM after 2 hrs by confocal laser scanning microscopic analysis; type: cell-based
Method in brief: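 MCF-7 MX cells (ABCG2-overexpressing; 0.1 µM mitoxantrone every 10 passages) incubated with pheophorbide A together with compound for 2 h. Imaged by confocal laser scanning microscopy at 37 °C after replacing the medium with KHB.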

T1 sequence (P08183 whole entry): as the sequence (P08183 whole entry) above

Structure (SMILES)	IC50 [2] [nM]	IC50 [3] [nM]	selectivity ratio (ABCG2)	inhibition at 30 min, 10 µM (ABCB1 (P-glycoprotein) [4]) [%]	selectivity ratio (ABCB1 (P-glycoprotein) [5])	GI50 at 72 h [7] [nM]	GI50 at 72 h [8] [nM]	GI50 at 72 h [9] [nM]	GI50 at 72 h [10] [nM]	further results
COc1ccc2c3c1O[C@H]1C[C@@H](OC(=O)CCCCCCCCC(=O)O[C@H]4C=C[C@@]56CN(C)CCc7ccc(OC)c(c75)O[C@H]6C4)C=C[C@@]31CN(C)CC2										IC50 [1]: 800 nM
COc1ccc(/C=C/C(=O)c2cccc(Nc3ncnc4cc(OC)c(OC)cc34)c2)cc1OC	1710	860	7	68	2	1350	1500	11500	6140	inhibition (INH) [6]: Active
COc1ccc(/C=C/C(=O)c2ccc(OC)c(OC)c2)cc1OC										IC50 [11]: 5120 nM
COc1ccc(/C=C/C(=O)c2cccc(Nc3nc(-c4ccc(OC)c(OC)c4)nc4ccccc34)c2)cc1	210	1290	62	70	3	4390	3250	13100	10300	
COc1ccc(/C=C/C(=O)c2ccc(Nc3nc(-c4ccc(OC)c(OC)c4)nc4ccccc34)cc2)cc1OC	190	14900	489					92900	132000	inhibition (INH) [12]: Active; inhibition (INH) [13]: Active; inhibition (INH) [14]: Active; inhibition (INH) [15]: Not Active; Activity [16]: Active; Activity (MDCK-II): Active
COc1ccc(/C=C/C(=O)c2cccc(Nc3nc(-c4ccc(OC)c(OC)c4)nc4ccccc34)c2)cc1OC	600	480	18	76	4	1980	1710	10900	12600	
COc1cccc(/C=C/C(=O)c2ccc(Nc3ncnc4cc(OC)c(OC)cc34)cc2)c1	390	7550								inhibition (INH) [17]: Active; inhibition (INH) [6]: Active; Activity [18]: Not Active
COc1ccc(/C=C/C(=O)c2ccc(Nc3ncnc4ccccc34)cc2)cc1OC	840	2340		61						Drug uptake (MCF7 [19]): Active; Drug uptake (MCF7 [20]): Active; inhibition (INH) [21]: Active
COc1ccc2c3c([nH]c2c1)[C@H](CC(C)C)N1C(=O)[C@H](CCC(=O)OC(C)(C)C)NC(=O)[C@@H]1C3								11100	10900	Activity (MDCK-II): Active
COc1ccc(/C=C/C(=O)c2cccc(Nc3ncnc4ccccc34)c2)cc1OC	1300	420	4	66	2	650	700	5140	3420	

From ChEMBL document CHEMBL3808298, “The combination of quinazoline and chalcone moieties leads to novel potent heterodimeric modulators of breast cancer resistance protein (BCRP/ABCG2)” (Eur J Med Chem, 2016)
